Experimental data taken from ChEMBL document CHEMBL3351241, “Metabolic stability optimization and metabolite identification of 2,5-thiophene amide 17β-hydroxysteroid dehydrogenase type 2 inhibitors” (Eur J Med Chem, 2014).

Tests used:
[1] = target: T1, 17-beta-hydroxysteroid dehydrogenase type 2 (Homo sapiens, UniProt P37059); experiment: Displacement of [3H]E2 from human placental microsomal 17beta-HSD2 after 20 mins by cell-free assay
T1 sequence (P37059 whole entry): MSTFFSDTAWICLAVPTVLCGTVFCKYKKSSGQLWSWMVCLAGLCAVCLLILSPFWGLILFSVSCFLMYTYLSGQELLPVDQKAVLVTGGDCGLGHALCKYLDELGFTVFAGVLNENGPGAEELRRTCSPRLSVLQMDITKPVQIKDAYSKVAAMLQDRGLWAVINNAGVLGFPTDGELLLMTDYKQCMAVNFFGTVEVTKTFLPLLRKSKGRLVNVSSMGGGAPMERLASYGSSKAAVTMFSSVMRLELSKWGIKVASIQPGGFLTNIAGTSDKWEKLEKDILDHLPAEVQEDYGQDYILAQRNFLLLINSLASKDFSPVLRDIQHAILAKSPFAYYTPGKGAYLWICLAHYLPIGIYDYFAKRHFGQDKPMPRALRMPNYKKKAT
Procedure, shortened: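 Microsomal 17β-HSD2 from human placenta, 150,000 g pellet. Started with unlabeled plus [3H]-E2 (final 500 nM), stopped after 20 min with HgCl2, ether-extracted. E1/E2 resolved by radio-HPLC, giving % conversion. Inhibition read at 1 µM.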

[2] = target: T2, Estrogen receptor (Homo sapiens) (UniProt P03372); experiment: Displacement of [3H]E2 from human recombinant ERalpha at 3 nM after 16 to 20 hrs by cell-free assay
T2 sequence (whole entry): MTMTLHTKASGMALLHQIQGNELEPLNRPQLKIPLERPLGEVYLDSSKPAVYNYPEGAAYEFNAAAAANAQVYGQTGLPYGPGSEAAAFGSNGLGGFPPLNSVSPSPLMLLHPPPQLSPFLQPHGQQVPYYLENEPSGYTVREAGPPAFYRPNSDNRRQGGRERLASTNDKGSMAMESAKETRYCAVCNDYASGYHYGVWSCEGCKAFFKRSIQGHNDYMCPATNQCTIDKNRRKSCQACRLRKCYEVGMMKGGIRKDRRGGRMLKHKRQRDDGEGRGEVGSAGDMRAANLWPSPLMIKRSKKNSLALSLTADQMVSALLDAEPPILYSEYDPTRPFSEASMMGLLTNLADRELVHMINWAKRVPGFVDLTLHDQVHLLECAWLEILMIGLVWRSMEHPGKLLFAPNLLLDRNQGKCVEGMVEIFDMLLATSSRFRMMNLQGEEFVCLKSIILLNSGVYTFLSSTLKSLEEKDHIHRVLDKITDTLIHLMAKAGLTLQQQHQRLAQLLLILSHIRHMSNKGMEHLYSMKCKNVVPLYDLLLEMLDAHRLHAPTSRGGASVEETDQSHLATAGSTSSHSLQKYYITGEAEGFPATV
Procedure, shortened: (§1)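 Recombinant human ERα (1 nM, [3H]-E2 3 nM) or ERβ (4 nM, [3H]-E2 10 nM) incubated with test compound, 5% DMSO final, for 16–20 h at 4 °C. Nonspecific binding set with 100-fold unlabeled E2. Complexes bound to hydroxyapatite, washed three times, counted by liquid scintillation. Compounds tested at 1000-fold the [3H]-E2 level (3 µM ERα, 10 µM ERβ). Below 50% displacement classed RBA <0.1%.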

[3] = target: Estrogen receptor beta (Homo sapiens) (UniProt Q92731); experiment: Displacement of [3H]E2 from human recombinant ERbeta at 10 nM after 16 to 20 hrs by cell-free assay; procedure, shortened: as §1
Chain of Estrogen receptor beta (Homo sapiens) (Q92731 whole entry): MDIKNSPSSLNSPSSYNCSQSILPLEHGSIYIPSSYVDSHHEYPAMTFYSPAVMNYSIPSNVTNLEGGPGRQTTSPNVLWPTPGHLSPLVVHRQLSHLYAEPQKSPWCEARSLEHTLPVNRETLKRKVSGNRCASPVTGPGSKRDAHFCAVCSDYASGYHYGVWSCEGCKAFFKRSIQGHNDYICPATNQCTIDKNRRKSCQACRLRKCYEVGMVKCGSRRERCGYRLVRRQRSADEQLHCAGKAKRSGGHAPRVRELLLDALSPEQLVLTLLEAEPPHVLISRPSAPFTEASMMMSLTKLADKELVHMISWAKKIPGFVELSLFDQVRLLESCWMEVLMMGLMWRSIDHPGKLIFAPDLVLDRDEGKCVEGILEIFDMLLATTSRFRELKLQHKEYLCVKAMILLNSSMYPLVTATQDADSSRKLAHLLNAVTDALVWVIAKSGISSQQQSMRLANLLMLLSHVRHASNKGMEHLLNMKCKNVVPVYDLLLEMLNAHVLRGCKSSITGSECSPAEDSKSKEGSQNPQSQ

[4] = species on record: Homo sapiens; experiment: Selectivity factor, ratio of IC50 for human placental cytosolic17beta-HSD1 to IC50 for human placental microsomal 17beta-HSD2
[5] = target: T3, 17-beta-hydroxysteroid dehydrogenase type 1 (Homo sapiens, UniProt P14061); experiment: Displacement of [3H]E1 from human placental cytosolic17beta-HSD1 after 10 mins by cell-free assay
T3 sequence (P14061 whole entry): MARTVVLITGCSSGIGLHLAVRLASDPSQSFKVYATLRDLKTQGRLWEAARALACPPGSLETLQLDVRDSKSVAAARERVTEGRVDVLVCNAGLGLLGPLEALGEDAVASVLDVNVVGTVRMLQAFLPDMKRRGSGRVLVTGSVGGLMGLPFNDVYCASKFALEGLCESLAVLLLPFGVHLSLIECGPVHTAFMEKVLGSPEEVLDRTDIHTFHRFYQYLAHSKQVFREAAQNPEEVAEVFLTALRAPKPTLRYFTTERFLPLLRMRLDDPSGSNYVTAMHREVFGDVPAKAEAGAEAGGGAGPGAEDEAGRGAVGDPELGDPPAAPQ
Procedure, shortened: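 Cytosolic 17β-HSD1 from human placenta, ammonium sulfate precipitated. Enzyme incubated with NADH 500 µM, test compound and unlabeled plus [3H]-E1 (final 500 nM) for 10 min at 37 °C. Reaction stopped with HgCl2 and extracted with ether. E1/E2 separated by C18 RP HPLC (acetonitrile/water 45:55) with radioflow detection. Activity taken as % conversion. Percent inhibition read at 1 µM.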

[6] = Drug metabolism in human liver microsome S9 fraction assessed as didemethylation metabolite formation by LC-MS/MS analysis; assay type: ADME; conditions: microsomes
[7] = Drug metabolism in human liver microsome S9 fraction assessed as acid metabolite formation by LC-MS/MS analysis; assay type: ADME; conditions: microsomes
[8] = Drug metabolism in human liver microsome S9 fraction assessed as di-hydroxylation metabolite formation by LC-MS/MS analysis; assay type: ADME; conditions: microsomes
[9] = Drug metabolism in human liver microsome S9 fraction assessed as demethylation/hydroxylation metabolite formation by LC-MS/MS analysis; assay type: ADME; conditions: microsomes
[10] = Half-life in human liver microsome S9 fraction at 1 uM up to 60 mins by LC-MS/MS analysis; assay type: ADME, microsomes
Procedure, shortened: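 Sampled at 0, 5, 15 and 60 min and quenched with 2 volumes cold acetonitrile containing internal standard. Remaining parent quantified by LC-MS/MS to give t1/2.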

[11] = Half-life in human liver microsome S9 fraction at 3 uM up to 45 mins by LC-MS/MS analysis; assay type: ADME, microsomes
[12] = Drug metabolism in human liver microsome S9 fraction treated with N-Methyl-N,5-bis(3-methylphenyl)thiophene-2-carboxamide by LC-MS/MS analysis; assay type: ADME; conditions: microsomes

IC50 [1] [µM] | inhibition [2] [%] | inhibition [3] [%] | Ratio IC50 [4] | IC50 [5] [µM] | other results | SMILES
0.327 | 16 | 11 | 29 | 9.41 | – | Cc1cccc(-c2ccc(C(=O)N(C)c3cccc(Cl)c3)s2)c1
– | 11 | 34 | – | – | – | Cc1ccc(-c2ccc(C(=O)N(C)c3cccc(C)c3)s2)cc1
– | – | – | – | – | Drug metabolism [6]: metabolite_notdetected; Drug metabolism [7]: metabolite_notdetected; Drug metabolism [8]: metabolite_notdetected | COc1cccc(N(C)C(=O)c2ccc(-c3cccc(C)c3)s2)c1
– | – | – | – | – | Drug metabolism [9]: metabolite_notdetected; Drug metabolism [7]: metabolite_notdetected | COc1cccc(-c2ccc(C(=O)N(C)c3cccc(OC)c3)s2)c1
– | 8 | 11 | – | – | – | Cc1cccc(-c2ccc(C(=O)N(C)c3cccc(C)c3)cc2)c1
– | 12 | 21 | – | – | Drug metabolism [6]: metabolite_notdetected | Cc1cccc(-c2ccc(C(=O)N(C)c3cccc(C)c3)s2)c1
0.225 | – | – | 3 | 0.698 | half-life at 1 µM [10]: 22 min | Cc1ccc(-c2ccc(C(=O)N(C)c3ccccc3C)s2)cc1
– | – | – | – | – | half-life at 3 µM [11]: 29 min | COc1cccc(N(C)C(=O)c2ccc(-c3cccc(N(C)C)c3)s2)c1
– | – | – | – | – | half-life at 1 µM [10]: 12 min | COc1cccc(N(C)C(=O)c2ccc(-c3cccc(OC)c3F)s2)c1
0.127 | – | – | 132 | 16.7 | – | COc1cc(-c2cccc(C)c2)sc1C(=O)N(C)c1cccc(C)c1
– | 5 | 4 | – | – | – | Cc1ccc(N(C)C(=O)c2ccc(-c3ccc(C)c(C)c3)s2)cc1
– | – | – | – | – | Drug metabolism [12]: metabolite_notdetected | Cc1cccc(N(C)C(=O)c2ccc(-c3cccc(CO)c3)s2)c1
0.499 | 9 | 0 | 51 | 25.3 | half-life at 1 µM [10]: 5 min | Cc1cccc(-c2cnc(C(=O)N(C)c3cccc(C)c3)s2)c1
